Source: ChEMBL document CHEMBL3774372, “Design, physico-chemical properties and biological evaluation of some new N-[(phenoxy)alkyl]- and N-{2-[2-(phenoxy)ethoxy]ethyl}aminoalkanols as anticonvulsant agents” (Bioorg Med Chem, 2016)
Each block holds one compound with its values, some of them ahead of it. Activity calls are given as the source filed them.

Experiments:
[1] = test system: Mus musculus; assay: Anticonvulsant activity in mouse assessed as protection against maximal electric shock-induced seizures at 100 mg/kg, ip measured after […]; format: functional, organism-based
[2] = test system: Mus musculus; assay: Anticonvulsant activity in mouse assessed as protection against 6 Hz psychomotor seizure at 50 mg/kg, ip after 0.5 hrs; format: functional, organism-based
Procedure, shortened: (§1)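 Suspension in 0.5% methylcellulose given ip to mice; corneal stimulation with 0.2 ms monopolar rectangular pulses at 6 Hz for 3 s from a constant current device, mice restrained then released to observation cage. Protected if normal exploratory behaviour resumed within 10 s of stimulation. Scored as protected/tested, 4 mice per group.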

[3] = test system: Mus musculus; assay: Anticonvulsant activity in mouse assessed as protection against 6 Hz psychomotor seizure at 50 mg/kg, ip after 1 hr; format: functional, organism-based; procedure, shortened: as §1
[4] = test system: Mus musculus; assay: Anticonvulsant activity in mouse assessed as protection against 6 Hz psychomotor seizure at 50 mg/kg, ip after 2 hrs; format: functional, organism-based; procedure, shortened: as §1
[5] = test system: Mus musculus; assay: Anticonvulsant activity in mouse assessed as protection against 6 Hz psychomotor seizure at 50 mg/kg, ip after 4 hrs; format: functional, organism-based; procedure, shortened: as §1
[6] = test system: Mus musculus; assay: Neurotoxicity in mouse at 50 mg/kg, ip after 0.5 hrs by rotarod test; format: toxicity, organism-based; conditions: in vivo
Procedure, shortened: (§2)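 Mice were dosed ip with compound suspended in 0.5% methylcellulose. Rotarod: a 1 in. knurled rod turning at 6 rpm. Neurotoxicity was scored as failure to stay on the rod for at least 1 min in each of three trials. Results are given as the number of animals affected out of the number tested.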

[7] = test system: Mus musculus; assay: Neurotoxicity in mouse at 50 mg/kg, ip after 1 hr by rotarod test; format: toxicity, organism-based; conditions: in vivo; procedure, shortened: as §2
[8] = test system: Mus musculus; assay: Neurotoxicity in mouse at 50 mg/kg, ip after 2 hrs by rotarod test; format: toxicity, organism-based; conditions: in vivo; procedure, shortened: as §2
[9] = test system: Mus musculus; assay: Neurotoxicity in mouse at 50 mg/kg, ip after 4 hrs by rotarod test; format: toxicity, organism-based; conditions: in vivo; procedure, shortened: as §2
[10] = test system: Mus musculus; assay: Neurotoxicity in mouse at 100 mg/kg, ip after […] by rotarod test; format: toxicity, organism-based; conditions: in vivo
[11] = test system: Mus musculus; assay: Anticonvulsant activity in mouse assessed as protection against maximal electric shock-induced seizures at 100 mg/kg, ip measured after 0.5 hrs; format: functional, organism-based
Procedure, shortened: (§3)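 Mice dosed ip with suspension in 0.5% methylcellulose; maximal electroshock applied at the listed time after dosing. Protection = abolition of hindlimb tonic extension component of seizure; reported as animals protected/animals tested.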

[12] = test system: Mus musculus; assay: Anticonvulsant activity in mouse assessed as protection against maximal electric shock-induced seizures at 100 mg/kg, ip measured after 1 hr; format: functional, organism-based; procedure, shortened: as §3
[13] = test system: Mus musculus; assay: Anticonvulsant activity in mouse assessed as protection against maximal electric shock-induced seizures at 100 mg/kg, ip measured after 4 hrs; format: functional, organism-based; procedure, shortened: as §3
[14] = test system: Mus musculus; assay: Neurotoxicity in mouse at 100 mg/kg, ip after 0.5 hrs by rotarod test; format: toxicity, organism-based; conditions: in vivo; procedure, shortened: as §2
[15] = test system: Mus musculus; assay: Neurotoxicity in mouse at 100 mg/kg, ip after 1 hr by rotarod test; format: toxicity, organism-based; conditions: in vivo; procedure, shortened: as §2
[16] = test system: Mus musculus; assay: Neurotoxicity in mouse at 100 mg/kg, ip after 4 hrs by rotarod test; format: toxicity, organism-based; conditions: in vivo; procedure, shortened: as §2
[17] = Displacement of [3H]D888 from rat cerebral cortex L-type calcium channel verapamil binding site; format: tissue-based
[18] = test system: Mus musculus; assay: Anticonvulsant activity in mouse assessed as protection against 6 Hz psychomotor seizure at 100 mg/kg, ip after 1 hr; format: functional, organism-based; procedure, shortened: as §1
[19] = test system: Mus musculus; assay: Anticonvulsant activity in mouse assessed as protection against 6 Hz psychomotor seizure at 100 mg/kg, ip after 2 hrs; format: functional, organism-based; procedure, shortened: as §1
[20] = test system: Mus musculus; assay: Anticonvulsant activity in mouse assessed as protection against 6 Hz psychomotor seizure at 100 mg/kg, ip after […]; format: functional, organism-based
[21] = test system: Mus musculus; assay: Anticonvulsant activity in mouse assessed as protection against 6 Hz psychomotor seizure at 100 mg/kg, ip after 4 hrs; format: functional, organism-based; procedure, shortened: as §1
[22] = test system: Mus musculus; assay: Anticonvulsant activity in mouse assessed as protection against maximal electric shock-induced seizures at 30 mg/kg, ip measured after 0.5 hrs; format: functional, organism-based; procedure, shortened: as §3
[23] = test system: Mus musculus; assay: Anticonvulsant activity in mouse assessed as protection against maximal electric shock-induced seizures at 30 mg/kg, ip measured after 4 hrs; format: functional, organism-based; procedure, shortened: as §3
[24] = test system: Mus musculus; assay: Anticonvulsant activity in mouse assessed as protection against subcutaneous pentylenetetrazol-induced seizures at 30 mg/kg, ip measured after 0.5 hrs; format: functional, organism-based
Procedure, shortened: (§4)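 Mice dosed ip as 0.5% methylcellulose suspension; pentylenetetrazole 85 mg/kg in 0.9% NaCl injected subcutaneously into posterior midline, animals watched at least 30 min. Protection = no threshold seizure (single clonic spasm episode lasting ≥5 s); scored protected/tested.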

[25] = test system: Mus musculus; assay: Anticonvulsant activity in mouse assessed as protection against subcutaneous pentylenetetrazol-induced seizures at 30 mg/kg, ip measured after 4 hrs; format: functional, organism-based; procedure, shortened: as §4
[26] = test system: Mus musculus; assay: Anticonvulsant activity in mouse assessed as protection against subcutaneous pentylenetetrazol-induced seizures at 100 mg/kg, ip measured after 4 hrs; format: functional, organism-based; procedure, shortened: as §4
[27] = test system: Mus musculus; assay: Neurotoxicity in mouse at 30 mg/kg, ip after 0.5 hrs by rotarod test; format: toxicity, organism-based; conditions: in vivo; procedure, shortened: as §2
[28] = test system: Mus musculus; assay: Neurotoxicity in mouse at 30 mg/kg, ip after 4 hrs by rotarod test; format: toxicity, organism-based; conditions: in vivo; procedure, shortened: as §2
[29] = test system: Mus musculus; assay: Neurotoxicity in mouse at 300 mg/kg, ip after 0.5 hrs by rotarod test; format: toxicity, organism-based; conditions: in vivo; procedure, shortened: as §2
[30] = test system: Mus musculus; assay: Neurotoxicity in mouse at 300 mg/kg, ip after 4 hrs by rotarod test; format: toxicity, organism-based; conditions: in vivo; procedure, shortened: as §2

SMILES: Cc1cccc(OCCN[C@@H]2CCCC[C@H]2O)c1C (racemic)
Activity [1]: Active | Activity [2]: inactive | Activity [3]: inactive | Activity [4]: inactive | Activity [5]: inactive | Activity [6]: Non-toxic | Activity [7]: Non-toxic | Activity [8]: Non-toxic | Activity [9]: Non-toxic | Activity [10]: Toxic | Activity [11]: Active | Activity [12]: Active | Activity [13]: inactive | Activity [14]: Toxic | Activity [15]: Toxic | Activity [16]: Non-toxic

IC50 [17]: 15 nM
SMILES: COc1ccc(CCN(C)CCCC(C#N)(c2cc(OC)c(OC)c(OC)c2)C(C)C)cc1OC (centres undefined) [GALLOPAMIL]

SMILES: Cc1cccc(OCCOCCNC(C)CO)c1C (centres undefined)
Activity [18]: Active | Activity [19]: inactive | Activity [20]: Active | Activity [21]: inactive | Activity [10]: Toxic | Activity [22]: inactive | Activity [23]: inactive | Activity [13]: inactive | Activity [24]: inactive | Activity [25]: inactive | Activity [26]: inactive | Activity [27]: Non-toxic | Activity [28]: Non-toxic | Activity [14]: Toxic | Activity [16]: Non-toxic | Activity [29]: Toxic | Activity [30]: Non-toxic
